Data: ChEMBL document CHEMBL1649427, “Inactivation of the glycoside hydrolase NagZ attenuates antipseudomonal beta-lactam resistance in Pseudomonas aeruginosa” (Antimicrob Agents Chemother, 2009)
In brackets after ≈: the same amount, converted by molar mass.

Experiments:
Pseudomonas aeruginosa [1] = assay: Antimicrobial activity against ampDh2 gene-deficient Pseudomonas aeruginosa PAO1 using 30 ug/disk by agar diffusion method; format: functional
How it was run: (§1)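 Cultures grown in Mueller-Hinton broth at 37°C to OD600 ~0.5, pelleted, resuspended in 2 ml broth and streaked on Mueller-Hinton agar. Inhibition zone diameter measured after overnight incubation at 37°C. Triplicate determinations.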

Pseudomonas aeruginosa [2] = assay: Antimicrobial activity against Pseudomonas aeruginosa PAO1 after 18 hrs by broth microdilution method; format: functional; conditions: PAO1, 18 h
How it was run: (§2)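 CLSI broth microdilution in cation-adjusted Mueller-Hinton medium with serial β-lactam dilutions. Each well holds 200 μl broth inoculated with ~10⁴ cells from starter cultures at OD600 ~0.5. Plates shaken at 37°C for 18 h. The MIC is read as the lowest antibiotic concentration showing no growth. Triplicate determinations.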

Pseudomonas aeruginosa [3] = assay: Antimicrobial activity against ampD gene-deficient Pseudomonas aeruginosa PAO1 after 18 hrs by broth microdilution method in absence of EtBuPUG; conditions: PAO1, 18 h
Pseudomonas aeruginosa [4] = assay: Antimicrobial activity against Pseudomonas aeruginosa PAO1 harboring deltaampD::lox deltaampDh2::lox delta ampDh3::lox and wild type nagZ gene after 18 hrs by Etest; format: functional; conditions: PAO1, 18 h
How it was run: (§3)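 Etest strips on Mueller-Hinton agar supplemented with 75 μg/ml tetracycline to maintain the vector or complementation plasmid, run per the manufacturer's recommendations; triplicate determinations.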

Pseudomonas aeruginosa [5] = assay: Antimicrobial activity against ampDDh2 and ampDh3 gene-deficient Pseudomonas aeruginosa PAO1 after 18 hrs by broth microdilution method in presence of 0.5 mM nagZ inhibitor EtBuPUG; format: functional; conditions: PAO1, 18 h
How it was run: (§4)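 Wells are then inoculated with 100 μl culture and incubated 18 h at 37°C. The MIC is the lowest concentration with no growth. Triplicate determinations.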

Pseudomonas aeruginosa [6] = assay: Antimicrobial activity against ampD gene-deficient Pseudomonas aeruginosa PAO1 after 18 hrs by broth microdilution method in presence of 0.5 mM nagZ inhibitor EtBuPUG; format: functional; conditions: PAO1, 18 h; how it was run: as §4
Pseudomonas aeruginosa [7] = assay: Antimicrobial activity against Pseudomonas aeruginosa PAO1 after 18 hrs by using 30 ug/disk by agar diffusion method in presence of 0.5 mM nagZ inhibitor EtBuPUG; format: functional
How it was run: (§5)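 Cultures grown in Mueller-Hinton broth at 37°C to OD600 ~0.5, pelleted, resuspended in 2 ml broth and streaked on Mueller-Hinton agar. […] Inhibition zone diameter measured after overnight incubation at 37°C. Triplicate determinations.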

Pseudomonas aeruginosa [8] = assay: Antimicrobial activity against ampDh2 gene-deficient Pseudomonas aeruginosa PAO1 after 18 hrs by broth microdilution method in absence of EtBuPUG; conditions: PAO1, 18 h
Pseudomonas aeruginosa [9] = assay: Antimicrobial activity against Pseudomonas aeruginosa PAO1 harboring deltaampD::lox deltaampDh2::lox delta ampDh3::lox after 18 hrs by Etest; format: functional; conditions: PAO1, 18 h
How it was run: (§6)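 Etest strips on Mueller-Hinton agar plates, run per the manufacturer's recommendations; MICs determined in triplicate.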

Pseudomonas aeruginosa [10] = assay: Antimicrobial activity against Pseudomonas aeruginosa PAO1 harboring deltaampD::lox deltaampDh2::lox deltaampDh3::lox deltanagZ::Gm after 18 hrs by Etest; format: functional; conditions: PAO1, 18 h; how it was run: as §6
Pseudomonas aeruginosa [11] = assay: Antimicrobial activity against ampDh3 gene-deficient Pseudomonas aeruginosa PAO1 after 18 hrs by broth microdilution method in presence of 0.5 mM nagZ inhibitor EtBuPUG; format: functional; conditions: PAO1, 18 h; how it was run: as §4
Pseudomonas aeruginosa [12] = assay: Ratio of MIC for ampDh3 gene-deficient Pseudomonas aeruginosa PAO1 after 18 hrs by broth microdilution method presence of 0.5 mM nagZ inhibitor EtBuPUG to MIC for ampDh3 gene-deficient Pseudomonas aeruginosa PAO1 in absence of nagZ inhibitor EtBuPUG; format: functional
How it was run: (§7)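 Broth microdilution in Mueller-Hinton broth. Serial β-lactam dilutions in 80 μl broth, plus 20 μl EtBuPUG (5 mM stock in H₂O) or 20 μl H₂O, then 100 μl culture grown to OD600 ~0.5. Plates incubated at 37°C for 18 h. MIC read as the antibiotic concentration in wells with no growth, with and without inhibitor. Triplicate.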

Pseudomonas aeruginosa [13] = assay: Antimicrobial activity against nagZ gene-deficient Pseudomonas aeruginosa PAO1 after 18 hrs by broth microdilution method; format: functional; conditions: PAO1, 18 h; how it was run: as §2
Pseudomonas aeruginosa [14] = assay: Antimicrobial activity against ampDh2 gene-deficient Pseudomonas aeruginosa PAO1 after 18 hrs by broth microdilution method in presence of 0.5 mM nagZ inhibitor EtBuPUG; format: functional; conditions: PAO1, 18 h; how it was run: as §4
Pseudomonas aeruginosa [15] = assay: Antimicrobial activity against ampDDh2 gene-deficient Pseudomonas aeruginosa PAO1 after 18 hrs by broth microdilution method in presence; format: functional; conditions: PAO1, 18 h; how it was run: as §4
Pseudomonas aeruginosa [16] = assay: Antimicrobial activity against ampDh3 gene-deficient Pseudomonas aeruginosa PAO1 after 18 hrs by broth microdilution method in presence; format: functional; conditions: PAO1, 18 h; how it was run: as §4
Pseudomonas aeruginosa [17] = assay: Antimicrobial activity against ampDh2 and ampDh3 gene-deficient Pseudomonas aeruginosa PAO1 after 18 hrs by broth microdilution method in presence of 0.5 mM nagZ inhibitor EtBuPUG; format: functional; conditions: PAO1, 18 h; how it was run: as §4
Pseudomonas aeruginosa [18] = assay: Antimicrobial activity against ampDDh2 and ampDh3 gene-deficient Pseudomonas aeruginosa PAO1 after 18 hrs using […] by agar diffusion method in presence of 0.5 mM nagZ inhibitor EtBuPUG; format: functional; how it was run: as §1
Pseudomonas aeruginosa [19] = assay: Ratio of MIC for Pseudomonas aeruginosa PAO1 harboring deltaampD::lox deltaampDh2::lox deltaampDh3::lox to MIC for Pseudomonas aeruginosa PAO1 harboring deltaampD::lox deltaampDh2::lox deltaampDh3::lox deltanagZ::Gm
Pseudomonas aeruginosa [20] = assay: Ratio of MIC for ampD gene-deficient Pseudomonas aeruginosa PAO1 after 18 hrs by broth microdilution method presence of 0.5 mM nagZ inhibitor EtBuPUG to MIC for […] gene-deficient Pseudomonas aeruginosa PAO1 in absence of nagZ inhibitor EtBuPUG; format: functional; how it was run: as §7
Pseudomonas aeruginosa [21] = assay: Antimicrobial activity against ampDDh3 gene-deficient Pseudomonas aeruginosa PAO1 after 18 hrs by broth microdilution method in presence; format: functional; conditions: PAO1, 18 h; how it was run: as §4
Pseudomonas aeruginosa [22] = assay: Antimicrobial activity against Pseudomonas aeruginosa PAO1 after 18 hrs by using 30 ug/disk by agar diffusion method; format: functional; how it was run: as §1
Pseudomonas aeruginosa [23] = assay: Antimicrobial activity against Pseudomonas aeruginosa PAO1 harboring deltaampD::lox deltaampDh2::lox delta ampDh3::lox and plasmid pUCP27 after 18 hrs by Etest; format: functional; conditions: PAO1, 18 h; how it was run: as §3
Pseudomonas aeruginosa [24] = assay: Ratio of MIC for ampDh2 gene-deficient Pseudomonas aeruginosa PAO1 after 18 hrs by broth microdilution method in presence of 0.5 mM nagZ inhibitor EtBuPUG to MIC for ampDh2 gene-deficient Pseudomonas aeruginosa PAO1 in absence of nagZ inhibitor EtBuPUG; format: functional; how it was run: as §7
Pseudomonas aeruginosa [25] = assay: Antimicrobial activity against ampDh2 and ampDh3 gene-deficient Pseudomonas aeruginosa PAO1 after 18 hrs by broth microdilution method; format: functional; conditions: PAO1, 18 h; how it was run: as §4
Pseudomonas aeruginosa [26] = assay: Antimicrobial activity against ampDh2 gene-deficient Pseudomonas aeruginosa PAO1 using 30 ug/disk by agar diffusion method in presence of 0.5 mM nagZ inhibitor EtBuPUG; format: functional; how it was run: as §5
Pseudomonas aeruginosa [27] = assay: Antimicrobial activity against ampDDh2 and ampDh3 gene-deficient Pseudomonas aeruginosa PAO1 after 18 hrs using […] by agar diffusion method; format: functional; how it was run: as §5
Pseudomonas aeruginosa [28] = assay: Antimicrobial activity against ampDDh3 gene-deficient Pseudomonas aeruginosa PAO1 after 18 hrs by broth microdilution method in presence of 0.5 mM nagZ inhibitor EtBuPUG; format: functional; conditions: PAO1, 18 h; how it was run: as §4
Pseudomonas aeruginosa [29] = assay: Antimicrobial activity against ampDDh2 gene-deficient Pseudomonas aeruginosa PAO1 after 18 hrs by broth microdilution method in presence of 0.5 mM nagZ inhibitor EtBuPUG; format: functional; conditions: PAO1, 18 h; how it was run: as §4
Pseudomonas aeruginosa [30] = assay: Antimicrobial activity against Pseudomonas aeruginosa PAO1 after 18 hrs by broth microdilution method in presence of 0.5 mM nagZ inhibitor EtBuPUG; format: functional; conditions: PAO1, 18 h; how it was run: as §4
Pseudomonas aeruginosa [31] = assay: Antimicrobial activity against Pseudomonas aeruginosa PAO1 after 18 hrs by Etest; format: functional; conditions: PAO1, 18 h
How it was run: (§8)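 Strains are P. aeruginosa PAO1 and its insertional nagZ-inactivated derivative. MICs were read from Etest strips on Mueller-Hinton agar, following the manufacturer's recommendations. Each determination was done in triplicate.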

Pseudomonas aeruginosa [32] = assay: Antimicrobial activity against nagZ gene-deficient Pseudomonas aeruginosa PAO1 after 18 hrs by Etest; format: functional; conditions: PAO1, 18 h; how it was run: as §8

**Q.** What does the source list for CC(C)(O/N=C(\C(=O)N[C@@H]1C(=O)N2C(C(=O)[O-])=C(C[n+]3ccccc3)CS[C@H]12)c1csc(N)n1)C(=O)O [CEFTAZIDIME]?
**A.** inhibition zone (IZ) (Pseudomonas aeruginosa [1]): 10.1 mm; MIC (Pseudomonas aeruginosa [2]): 1 µg/mL (≈ 1.83 µM); MIC (Pseudomonas aeruginosa [3]): 8 µg/mL (≈ 14.6 µM); MIC (Pseudomonas aeruginosa [4]): 48 µg/mL (≈ 87.8 µM); MIC (Pseudomonas aeruginosa [5]): 48 µg/mL; MIC (Pseudomonas aeruginosa [6]): 4 µg/mL; inhibition zone (IZ) (Pseudomonas aeruginosa [7]): 13.1 mm; MIC (Pseudomonas aeruginosa [8]): 0.75 µg/mL (≈ 1.37 µM); MIC (Pseudomonas aeruginosa [9]): 48 µg/mL (≈ 87.8 µM); MIC (Pseudomonas aeruginosa [10]): 12 µg/mL (≈ 22 µM); MIC (Pseudomonas aeruginosa [11]): 0.5 µg/mL; Ratio (Pseudomonas aeruginosa [12]): 2; MIC (Pseudomonas aeruginosa [13]): 0.5 µg/mL (≈ 0.915 µM); MIC (Pseudomonas aeruginosa [14]): 0.19 µg/mL; MIC (Pseudomonas aeruginosa [15]): 12 µg/mL (≈ 22 µM); MIC (Pseudomonas aeruginosa [16]): 1 µg/mL (≈ 1.83 µM); MIC (Pseudomonas aeruginosa [17]): 0.75 µg/mL; inhibition zone (IZ) (Pseudomonas aeruginosa [18]): 9.5 mm; Ratio (Pseudomonas aeruginosa [19]): 4; Ratio (Pseudomonas aeruginosa [20]): 2; MIC (Pseudomonas aeruginosa [21]): 48 µg/mL (≈ 87.8 µM); inhibition zone (IZ) (Pseudomonas aeruginosa [22]): 11.4 mm; MIC (Pseudomonas aeruginosa [23]): 12 µg/mL (≈ 22 µM); Ratio (Pseudomonas aeruginosa [24]): 4; MIC (Pseudomonas aeruginosa [25]): 0.75 µg/mL (≈ 1.37 µM); inhibition zone (IZ) (Pseudomonas aeruginosa [26]): 12.3 mm; inhibition zone (IZ) (Pseudomonas aeruginosa [27]): 9.2 mm; MIC (Pseudomonas aeruginosa [28]): 48 µg/mL; MIC (Pseudomonas aeruginosa [29]): 6 µg/mL; MIC (Pseudomonas aeruginosa [30]): 0.5 µg/mL

**Q.** Which results are given for CO/N=C(\C(=O)N[C@@H]1C(=O)N2C(C(=O)[O-])=C(C[N+]3(C)CCCC3)CS[C@H]12)c1csc(N)n1?
**A.** MIC (Pseudomonas aeruginosa [9]): 12 µg/mL (≈ 25 µM); MIC (Pseudomonas aeruginosa [10]): 3 µg/mL (≈ 6.24 µM); Ratio (Pseudomonas aeruginosa [19]): 4; MIC (Pseudomonas aeruginosa [31]): 0.5 µg/mL (≈ 1.04 µM); MIC (Pseudomonas aeruginosa [32]): 0.38 µg/mL (≈ 0.791 µM)
